For 20 molecules, Ki and Ki ratio results are on record in ChEMBL document CHEMBL1130349, “Synthesis and structure-activity relationships of a new model of arylpiperazines. 3.1 2-[omega-(4-arylpiperazin-1-yl)alkyl]perhydropyrrolo- [1,2-c]imidazoles and -perhydroimidazo[1,5-a]pyridines: study of the influence of the terminal amide fragment on 5-HT1A affinity/selectivity” (J Med Chem, 1997).

SMILES strings stand for the structures.

For test [1], the target named is T1, 5-hydroxytryptamine receptor 1A (Rattus norvegicus, UniProt P19327).
T1 sequence (P19327 whole entry): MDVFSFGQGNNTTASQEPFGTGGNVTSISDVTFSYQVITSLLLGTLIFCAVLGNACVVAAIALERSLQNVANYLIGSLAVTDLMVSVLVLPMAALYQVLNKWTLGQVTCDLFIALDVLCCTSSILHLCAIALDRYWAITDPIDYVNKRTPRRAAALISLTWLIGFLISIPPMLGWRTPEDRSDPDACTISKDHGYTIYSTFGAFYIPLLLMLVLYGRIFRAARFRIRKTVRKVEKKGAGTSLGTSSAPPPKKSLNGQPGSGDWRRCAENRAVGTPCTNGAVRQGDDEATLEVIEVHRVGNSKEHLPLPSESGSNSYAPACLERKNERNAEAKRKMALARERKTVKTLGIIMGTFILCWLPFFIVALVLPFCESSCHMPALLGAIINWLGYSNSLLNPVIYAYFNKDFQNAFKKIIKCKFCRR
In words: Binding affinities against 5-hydroxytryptamine 1A receptor using [3H]8-OH-DPAT as radioligand in rat cerebral cortex membrane. The format is cell membranes. In outline:
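Rat cerebral cortex homogenised in ice-cold 50 mM Tris-HCl (pH 7.7), washed twice, preincubated 10 min at 37 °C. Membranes (~1 mg protein) incubated 15 min at 37 °C with 0.6 nM [3H]-8-OH-DPAT across several competitor concentrations. Nonspecific binding defined by 10 μM 5-HT. Two to four experiments, each in triplicate.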

Test [2] has as its target T2, Alpha-1A adrenergic receptor (Rattus norvegicus, UniProt P43140).
T2 sequence (P43140 whole entry): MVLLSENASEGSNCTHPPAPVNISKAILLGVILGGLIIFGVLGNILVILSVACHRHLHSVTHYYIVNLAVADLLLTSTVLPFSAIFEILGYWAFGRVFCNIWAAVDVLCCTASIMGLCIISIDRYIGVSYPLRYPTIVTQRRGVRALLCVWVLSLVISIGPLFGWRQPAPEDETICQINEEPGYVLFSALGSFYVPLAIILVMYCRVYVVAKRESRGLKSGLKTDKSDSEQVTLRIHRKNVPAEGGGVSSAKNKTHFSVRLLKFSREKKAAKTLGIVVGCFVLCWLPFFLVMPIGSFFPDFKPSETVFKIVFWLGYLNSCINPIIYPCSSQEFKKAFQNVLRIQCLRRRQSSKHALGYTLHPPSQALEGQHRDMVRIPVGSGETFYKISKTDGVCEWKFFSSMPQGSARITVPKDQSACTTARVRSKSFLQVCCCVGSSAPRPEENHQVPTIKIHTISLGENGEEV
In words: Binding affinities against Alpha-1 adrenergic receptor (alpha1 adrenoceptor) using [3H]prazosin as radioligand in rat cerebral cortex membrane. The format is cell membranes. In a few lines: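 Radioligand binding run by a cited earlier method; values are means ± SEM of two to four experiments, each in triplicate.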

Test [3] in a line: Selectivity ratio of serotonin and alpha receptor. Also on record: reference not given here.

On to `COc1ccccc1N1CCN(CCCN2CC3CCCCN3C2)CC1` (stereo not given), for which the Ki amounted to 13.9 nM in test [1] and 218 nM in test [2]. In test [3], the Ki ratio worked out at 15.7.
In test [2], `O=C1C2CCCCN2C(=O)N1CCCCN1CCN(c2cccc(C(F)(F)F)c2)CC1` (stereo not given) registered a Ki of 72.4 nM. Also, in test [3], the Ki ratio was 7.3.
In turn, `O=C1C2CCCCN2C(=O)N1CCCN1CCN(c2cccc(C(F)(F)F)c2)CC1` (stereo not given) displayed a Ki in test [2] of 90.4 nM. The Ki ratio in test [3] came to 15.9.
In the case of `FC(F)(F)c1cccc(N2CCN(CCCCN3CC4CCCN4C3)CC2)c1` (stereo not given), the figures for the Ki in test [1] and in test [2] were 12.3 nM and 240 nM, respectively. The Ki ratio in test [3] was found to be 19.5.
With `O=C1C2CCCN2C(=O)N1CCCCN1CCN(c2cccc(C(F)(F)F)c2)CC1` (stereo not given), in test [2], the affinity, expressed as Ki, was 64.9 nM. In addition, the Ki ratio in test [3] came out at 27.
In the case of `COc1ccccc1N1CCN(CCCCN2CC3CCCCN3C2)CC1` (stereo not given), the Ki in test [1] amounted to 5.1 nM; in test [2], 45 nM. For the same molecule, the Ki ratio in test [3] was found to be 8.8.
For `Clc1cccc(N2CCN(CCCCN3CC4CCCN4C3)CC2)c1` (stereo not given), the Ki amounted to 28.1 nM in test [1] and 64.9 nM in test [2]. The Ki ratio in test [3] came out at 2.3.
For the molecule `FC(F)(F)c1cccc(N2CCN(CCCN3CC4CCCN4C3)CC2)c1` (stereo not given), the Ki in test [1] was found to be 29.1 nM; in test [2] it was 363 nM. Moreover, in test [3], the Ki ratio is 12.5.
With `COc1ccccc1N1CCN(CCCCN2CC3CCCN3C2)CC1` (stereo not given), the Ki in test [1] amounted to 17.5 nM; in test [2] it was 72.6 nM. Further, the Ki ratio in test [3] worked out at 4.1.
Take `O=C1C2CCCN2C(=O)N1CCCCN1CCN(c2cccc(Cl)c2)CC1` (stereo not given): in test [2], the affinity, expressed as Ki, was 9.6 nM. The Ki ratio in test [3] is 0.8.
On the same counts, the results for `O=C1C2CCCN2C(=O)N1CCCN1CCN(c2cccc(C(F)(F)F)c2)CC1` (stereo not given) are 109 nM and 28.7.
The like results for `COc1ccccc1N1CCN(CCCN2C(=O)C3CCCN3C2=O)CC1` (stereo not given) were, in that order, 3.1 nM and 0.7.
In the case of `FC(F)(F)c1cccc(N2CCN(CCCCN3CC4CCCCN4C3)CC2)c1` (stereo not given), the values for the Ki in test [1] and in test [2] were 15.3 nM and 115 nM, respectively. For the same molecule, in test [3], the Ki ratio was 7.5.
Turning to `FC(F)(F)c1cccc(N2CCN(CCCN3CC4CCCCN4C3)CC2)c1` (stereo not given), the Ki in test [1] was found to be 24.3 nM; in test [2], 278 nM. In test [3], the Ki ratio worked out at 11.4.
As to `COc1ccccc1N1CCN(CCCN2C(=O)C3CCCCN3C2=O)CC1` (stereo not given), the Ki in test [2] turned out to be 9.9 nM. Besides, the Ki ratio in test [3] was found to be 2.4.
For `O=C1C2CCCCN2C(=O)N1CCCCN1CCN(c2cccc(Cl)c2)CC1` (stereo not given), the affinity in test [2], expressed as Ki, was 12.1 nM. Besides, the Ki ratio in test [3] came to 1.7.
With `COc1ccccc1N1CCN(CCCN2CC3CCCN3C2)CC1` (stereo not given), the Ki in test [1] worked out at 12.2 nM; in test [2], 323 nM. For the same molecule, the Ki ratio in test [3] came out at 26.
Regarding `Clc1cccc(N2CCN(CCCCN3CC4CCCCN4C3)CC2)c1` (stereo not given), the Ki in test [1] is 24.3 nM; in test [2], 64.3 nM. The Ki ratio in test [3] turned out to be 2.6.
On to `COc1ccccc1N1CCN(CCCCN2C(=O)C3CCCN3C2=O)CC1` (stereo not given), for which the Ki in test [2] came to 8.3 nM. In addition, the Ki ratio in test [3] is 1.5.
The like results for `COc1ccccc1N1CCN(CCCCN2C(=O)C3CCCCN3C2=O)CC1` (stereo not given) were, in that order, 8.6 nM and 1.

The Ki is the equilibrium dissociation constant of an inhibitor or competing ligand from its target.
